Activity calls are given as the source filed them. Unless noted, the calls are words filed in the database; no cut-off is given here.
Experiments:
SW480 = test: Cytotoxicity against human SW480 cells after 48 hrs by MTS assay; format: functional, cell-based; conditions: SW480, 48 h
Outline: (§1)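 Cells grown in DMEM or RPMI-1640 with 10% FBS at 37 °C under 5% CO₂. Adherent cells plated 12 h before dosing; suspension cells plated at dosing, initial density 1 × 10⁵ cells/mL. MTS (5 mg/mL stock) added for 4 h at 37 °C, then SDS lysis and OD at 595 nm. IC50 by Reed–Muench.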

A549 [1] = test: Cytotoxicity against human A549 cells after 48 hrs by MTS assay; format: functional, cell-based; conditions: A549, 48 h; outline: as §1
HL-60 = test: Cytotoxicity against human HL60 cells after 48 hrs by MTS assay; format: functional, cell-based; conditions: HL-60, 48 h; outline: as §1
SMMC-7721 [2] = test: Cytotoxicity against human SMMC7721 cells after 48 hrs by MTS assay; format: functional, cell-based; conditions: SMMC-7721, 48 h; outline: as §1
MCF7 [3] = test: Cytotoxicity against human MCF7 cells after 48 hrs by MTS assay; format: functional, cell-based; conditions: MCF7, 48 h; outline: as §1
[4] = Cytotoxicity against mouse B lymphocytes after 48 hrs by CCK-8 assay; conditions: b-cell
Outline: (§2)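 Splenocyte toxicity run without ConA or LPS at 5 × 10⁶ cells/200 μL/well. Cultured 48 h at 37 °C, 5% CO₂ with CCK-8 during the final 4 h; A450 read against a 600 nm reference. Viability (%) = compound OD450 / […] OD450 × 100.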

[5] = Cytotoxicity against mouse T lymphocytes after 48 hrs by CCK-8 assay; conditions: t-cell; outline: as §2
T-cell = test: Inhibition of ConA-induced mouse T lymphocytes proliferation after 48 hrs by CCK-8 assay; format: functional
Outline: (§3)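 Murine splenocytes, 2.5 × 10⁶ per well, co-treated with compounds at various concentrations plus ConA (5 μg/mL, T-cell stimulus) or LPS (B-cell stimulus). Cultured 48 h at 37 °C, 5% CO₂; CCK-8 added for the last 4 h, A450 read against a 600 nm reference. Triplicate means; change expressed relative to the stimulated positive control. >10% inhibition counted as active.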

B-cell = test: Inhibition of LPS-induced mouse B lymphocytes proliferation after 48 hrs by CCK-8 assay; format: functional; outline: as §3
[6] = Cytotoxicity against human BEAS2B cells after 48 hrs by MTS assay; format: cell-based; conditions: beas-2b; outline: as §1
[7] = Selectivity index, ratio of IC50 for human BEAS2B cells to IC50 for human SW480 cells; format: functional
Outline: (§4)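 Ratio of the Beas-2B IC50 to the IC50 for each cancer line. Both IC50s come from the 48 h MTS viability assay with Reed–Muench calculation.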

A549 [8] = test: Selectivity index, ratio of IC50 for human BEAS2B cells to IC50 for human A549 cells; format: functional; outline: as §4
SMMC-7721 [9] = test: Selectivity index, ratio of IC50 for human BEAS2B cells to IC50 for human SMMC7721 cells; format: functional; outline: as §4
MCF7 [10] = test: Selectivity index, ratio of IC50 for human BEAS2B cells to IC50 for human MCF7 cells; format: functional; outline: as §4
[11] = Selectivity index, ratio of IC50 for human BEAS2B cells to IC50 for human HL60 cells; format: functional; outline: as §4

C[C@@H](O)/C=C/[C@@]1(O)C(C)(C)C[C@H](O)[C@@H](O)[C@@]1(C)O [WILSONOL H]
IC50 (SW480): > 10 µM
IC50 (A549 [1]): > 10 µM
IC50 (HL-60): > 10 µM
IC50 (SMMC-7721 [2]): > 10 µM
IC50 (MCF7 [3]): > 10 µM

C[C@@H](O)/C=C/[C@H]1C(CO)=CC(=O)CC1(C)C
IC50 (SW480): > 10 µM
IC50 (A549 [1]): > 10 µM
IC50 (HL-60): > 10 µM
IC50 (SMMC-7721 [2]): > 10 µM
IC50 (MCF7 [3]): > 10 µM

CC(=O)/C=C/[C@@]1(O)[C@H](C)[C@H](O[C@@H]2O[C@H](CO)[C@@H](O)[C@H](O)[C@H]2O)[C@@H](O)CC1(C)C
IC50 (SW480): > 10 µM
IC50 (A549 [1]): > 10 µM
IC50 (HL-60): > 10 µM
IC50 (SMMC-7721 [2]): > 10 µM
Activity [4]: Non-toxic
IC50 (MCF7 [3]): > 10 µM
Activity [5]: Non-toxic

CC(=O)/C=C/[C@@]1(O)[C@H](C)[C@H](O)[C@@H](O)CC1(C)C [WILSONOL C]
IC50 (SW480): > 10 µM
IC50 (A549 [1]): > 10 µM
IC50 (HL-60): > 10 µM
IC50 (SMMC-7721 [2]): > 10 µM
Activity [4]: Non-toxic
IC50 (MCF7 [3]): > 10 µM
Activity [5]: Non-toxic

C[C@@H](O)/C=C/[C@@H]1C(C)(C)[C@H](O)C[C@@H](O)[C@]1(C)O
IC50 (SW480): > 10 µM
IC50 (A549 [1]): > 10 µM
IC50 (HL-60): > 10 µM
IC50 (SMMC-7721 [2]): > 10 µM
IC50 (MCF7 [3]): > 10 µM

C[C@@H]1[C@H](O)[C@@H](O)CC(C)(C)[C@@]1(O)/C=C/[C@@H](C)O [WILSONOL B]
inhibition (T-cell): Active
IC50 (SW480): > 10 µM
IC50 (A549 [1]): > 10 µM
IC50 (HL-60): > 10 µM
IC50 (SMMC-7721 [2]): > 10 µM
Activity [4]: Non-toxic
IC50 (MCF7 [3]): > 10 µM
Activity [5]: Non-toxic

CC(O)/C=C/[C@H]1[C@H](C)[C@H](O)[C@@H](O)CC1(C)C (mixture of isomers) [WILSONOL E]
IC50 (SW480): > 10 µM
IC50 (A549 [1]): > 10 µM
IC50 (HL-60): > 10 µM
IC50 (SMMC-7721 [2]): > 10 µM
IC50 (MCF7 [3]): > 10 µM

COC(=O)/C=C(C)\C=C\[C@@]1(O)C(C)=CC(=O)CC1(C)C
inhibition (T-cell): inactive
IC50 (SW480): > 10 µM
IC50 (A549 [1]): > 10 µM
IC50 (HL-60): > 10 µM
IC50 (SMMC-7721 [2]): > 10 µM
Activity [4]: Non-toxic
inhibition (B-cell): inactive
IC50 (MCF7 [3]): > 10 µM
Activity [5]: Non-toxic

CC1=C(CC[C@@H](C)O)C(C)(C)C[C@H](O)[C@@H]1O
IC50 (SW480): > 10 µM
IC50 (A549 [1]): > 10 µM
IC50 (HL-60): > 10 µM
IC50 (SMMC-7721 [2]): > 10 µM
Activity [4]: Non-toxic
inhibition (B-cell): Active
IC50 (MCF7 [3]): > 10 µM
Activity [5]: Non-toxic

CC1=C(CC[C@H](C)O)C(C)(C)C[C@H](O[C@@H]2O[C@H](CO)[C@@H](O)[C@H](O)[C@H]2O)C1
IC50 (SW480): 12 µM
Activity [6]: Non-toxic
IC50 (A549 [1]): 2.5 µM
IC50 (HL-60): 5 µM
Ratio IC50 [7]: >16
Ratio IC50 (A549 [8]): >16
IC50 (SMMC-7721 [2]): 3.1 µM
Ratio IC50 (SMMC-7721 [9]): >16
Activity [4]: Non-toxic
Ratio IC50 (MCF7 [10]): >16
IC50 (MCF7 [3]): 3.4 µM
Ratio IC50 [11]: >16
Activity [5]: Non-toxic

C[C@@H]1[C@H](O)[C@@H](O)CC(C)(C)[C@H]1/C=C/[C@H](C)O
IC50 (SW480): > 10 µM
IC50 (A549 [1]): > 10 µM
IC50 (HL-60): > 10 µM
IC50 (SMMC-7721 [2]): > 10 µM
Activity [4]: Non-toxic
IC50 (MCF7 [3]): > 10 µM
Activity [5]: Non-toxic

C[C@H](O)/C=C/[C@@]1(O)[C@H](C)[C@H](O)[C@@H](O)CC1(C)C [WILSONOL A]
inhibition (T-cell): Active
IC50 (SW480): > 10 µM
IC50 (A549 [1]): > 10 µM
IC50 (HL-60): > 10 µM
IC50 (SMMC-7721 [2]): > 10 µM
Activity [4]: Non-toxic
IC50 (MCF7 [3]): > 10 µM
Activity [5]: Non-toxic

C[C@H](O)CCC1=C(CO)C[C@@H](O)CC1(C)C
inhibition (T-cell): Active
IC50 (SW480): > 10 µM
IC50 (A549 [1]): > 10 µM
IC50 (HL-60): > 10 µM
IC50 (SMMC-7721 [2]): > 10 µM
Activity [4]: Non-toxic
inhibition (B-cell): Active
IC50 (MCF7 [3]): > 10 µM
Activity [5]: Non-toxic

C[C@@H](O)/C=C/[C@H]1[C@H](CO)C[C@H](O)CC1(C)C
IC50 (SW480): > 10 µM
IC50 (A549 [1]): > 10 µM
IC50 (HL-60): > 10 µM
IC50 (SMMC-7721 [2]): > 10 µM
Activity [4]: Non-toxic
IC50 (MCF7 [3]): > 10 µM
Activity [5]: Non-toxic

C[C@@H]1C[C@H](O)CC(C)(C)[C@]1(O)CC[C@@H](C)O [WILSONOL F]
IC50 (SW480): > 10 µM
IC50 (A549 [1]): > 10 µM
IC50 (HL-60): > 10 µM
IC50 (SMMC-7721 [2]): > 10 µM
Activity [4]: Non-toxic
IC50 (MCF7 [3]): > 10 µM
Activity [5]: Non-toxic

C[C@@H](O)/C=C/[C@@]1(O)[C@@H](C)C[C@H](O)CC1(C)C
inhibition (T-cell): Active
IC50 (SW480): > 10 µM
IC50 (A549 [1]): > 10 µM
IC50 (HL-60): > 10 µM
IC50 (SMMC-7721 [2]): > 10 µM
Activity [4]: Non-toxic
inhibition (B-cell): Active
IC50 (MCF7 [3]): > 10 µM
Activity [5]: Non-toxic

— ChEMBL document CHEMBL2407050, “Wilsonols A-L, megastigmane sesquiterpenoids from the leaves of Cinnamomum wilsonii” (J Nat Prod, 2013)
